Measurements taken from article PMC8959088 (Journal of the American Chemical Society, 2022).
pKi: −log10 of the molar value.

Target: KIX domain of p300/CBP (KIX–MLL interaction) (Mus musculus, UniProt P45481)
Assay: competition fluorescence polarization assay, inhibition of KIX–MLL interaction
Type: binding
Method in brief: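 Competition fluorescence polarization format: test peptidomimetic competes with fluorescently labeled MLL peptide for KIX, and Ki is derived from the competition data.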

KIX domain of p300/CBP (KIX–MLL interaction), sequence (P45481 586-665 limits assumed): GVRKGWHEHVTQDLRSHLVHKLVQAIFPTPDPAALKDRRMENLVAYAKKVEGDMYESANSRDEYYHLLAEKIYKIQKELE

Ac-SDIMDFVLKNTP-NH2 [MLL^847–858, Ac-SDIMDFVLKNTP-NH2]
pKi: < 3.00
